From PubChem
ERp5 block – inhibitors of ERp5-driven insulin aggregation, primary screen, biochemical, turbidity, absorbance 650 nm, single point. Protein disulfide-isomerase A6 (Homo sapiens), Q15084. 90 min. inhibition, % at 9.99 µM. actives 0.05% (n = 350,000);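 active = mean replicate inhibition above about 25%, with every replicate also reaching it, limit read from the data, passing the limit was not always enough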
Target sequence (Q15084 whole entry, looked up): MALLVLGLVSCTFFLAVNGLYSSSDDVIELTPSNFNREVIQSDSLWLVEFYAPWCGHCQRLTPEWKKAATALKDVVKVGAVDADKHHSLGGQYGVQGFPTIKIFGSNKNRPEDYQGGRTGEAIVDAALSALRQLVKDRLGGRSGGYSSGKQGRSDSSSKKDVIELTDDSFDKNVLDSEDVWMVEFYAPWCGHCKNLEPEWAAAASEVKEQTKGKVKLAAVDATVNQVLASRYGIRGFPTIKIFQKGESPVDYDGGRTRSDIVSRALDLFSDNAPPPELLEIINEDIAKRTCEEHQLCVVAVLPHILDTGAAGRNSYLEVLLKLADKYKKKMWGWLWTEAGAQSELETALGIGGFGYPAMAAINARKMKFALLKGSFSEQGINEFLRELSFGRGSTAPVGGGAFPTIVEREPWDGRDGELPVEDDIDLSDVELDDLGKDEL
SIRT5 block – SIRT5 desuccinylase inhibitors, primary screen, biochemical, fluorescence imaging, single point, set 5 | AID 652115, 2013 | Purified SirT5, succinyl-peptide AMC, trypsin-coupled fluorescence | actives 1.1% (n = 330,000) | inhibition, % at 15 µM | NAD-dependent protein deacylase sirtuin-5, mitochondrial (Homo sapiens), Q9NXA8; in the data active = inhibition above about 15%
AF4-AF9 inh – inhibitors of AF4 peptide binding to AF9, primary screen, biochemical, AlphaScreen, biotin-AF4 peptide, FLAG-AF9, single point | Protein AF-9 (Homo sapiens), P42568 | inhibition, % at 10 µM | actives 0.47% (n = 350,000);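 active = every replicate reaching a set inhibition limit, whatever the replicate mean, cut at about 25% in these data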
FN deposition inh – inhibitors of fibronectin matrix deposition, primary screen, AH1F cells, Alexa488-fibronectin fluorescence, plate reader. inhibition, % at 12.6 µM. actives 0.086% (n = 350,000). AH1F fibroblasts, overnight;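 active = mean inhibition across replicates of 30% or more, regardless of how many single replicates reach that level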
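Material: AH1F fibroblast monolayer depositing Alexa488-labelled fibronectin into matrix / Amount: 10000 AH1F cells per well / Signal: fluorescence 485/525 nm / Medium: DMEM, 2% serum / Compound: single dose, pinned / Incubation: 1 h cell adhesion before compound, then overnight fibronectin incubation / Reagent: Alexa488-FN, 24 nM final / Read-out: inhibition of fibronectin deposition signal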
PDI inh – inhibitors of human PDI, primary screen, biochemical, turbidity, single point, plate reader. Protein disulfide-isomerase (Homo sapiens), P07237. PDI insulin aggregation turbidity, A650, 90 min. inhibition, % at 10 µM. actives 0.052% (n = 350,000). AID 588391, 2011;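 active = mean inhibition across replicates of 30% or more, whatever share of single replicates reach that level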
Large screens that a line does not name were inactive. Hits are enriched below; roughly 1.3% of the tested compounds scored in any of these assays.

O=c1c2ccccc2sn1-c1cc(S(=O)(=O)N2CCOCC2)ccc1N1CCOCC1	FN deposition inh 50 (no result: ERp5 block, SIRT5 block, AF4-AF9 inh)
CC(C)N1CCN(Cc2cc(F)ccc2-n2cccn2)CC1CCO (stereo unspecified)	SIRT5 block 20.1
O=C(C[n+]1ccccc1)N/N=C/c1ccco1	none
O=C(NNc1ccccc1C(F)(F)F)c1sccc1Br	SIRT5 block 20
COc1ccc(C2=C(c3ccccc3)OC(OC)c3cc(F)ccc32)cn1 (stereo unspecified)	none (no result: PDI inh)
C[C@@H]1CCCCO[C@H](CN(C)C(=O)Cc2ccccc2)[C@@H](C)CN([C@@H](C)CO)C(=O)c2cc(NC(=O)Nc3ccc(F)cc3)ccc2O1	none (no result: FN deposition inh, PDI inh)
O=C(Nc1cc(F)ccc1F)N1CC(=O)N2[C@H](C1)[C@@H](c1ccc(C#CC3CCCCC3)cc1)[C@@H]2CO	SIRT5 block 20 (no result: FN deposition inh, PDI inh)
Cc1cc(N2C(=O)CC(Cc3ccc(Cl)cc3)C2=O)no1 (stereo unspecified)	none (no result: ERp5 block, SIRT5 block, AF4-AF9 inh)
O=C(C1CCCN(S(=O)(=O)c2cccs2)C1)N1CCc2ccccc2C1 (stereo unspecified)	none (no result: ERp5 block, SIRT5 block, AF4-AF9 inh, FN deposition inh)
O=C(CSc1nnc(-c2ccccc2)n1-c1ccccc1)c1ccc[nH]1	FN deposition inh 33 (no result: ERp5 block, SIRT5 block, AF4-AF9 inh)
COc1ccc(N(C(=O)CCl)C(C(=O)NCCc2ccccc2)c2cccs2)cc1Cl (stereo unspecified)	FN deposition inh 33.6
Cc1ccc(S(=O)(=O)N(C)C[C@@H]2OCCCC[C@H](C)Oc3ccc(NS(=O)(=O)c4ccccc4)cc3C(=O)N([C@H](C)CO)C[C@H]2C)cc1	SIRT5 block 18 (no result: PDI inh)
O=C(O)C1CCCCC1C(=O)Nc1ccc(S(=O)(=O)N2CCCC2)cc1 (stereo unspecified)	SIRT5 block 17
CC(C)CC#Cc1ccc([C@@H]2[C@H]3CN(C(=O)Nc4cc(F)ccc4F)CC(=O)N3[C@H]2CO)cc1	SIRT5 block 17 (no result: PDI inh)
CCS(=O)(=O)Nc1ccc2c(c1)C(=O)N(C)C[C@H](OC)[C@H](C)CN(C(=O)CN(C)C)[C@@H](C)CO2	none (no result: PDI inh)
NC(N)=N/N=C/c1ccccc1Cl	SIRT5 block 18.1
CN1CCN(c2ccc(CNC(=O)c3ccc4c(c3)OCCO4)cc2)CC1	none
COc1cccc(CN(C)C(=O)c2ccc(S(=O)(=O)Nc3ccccc3F)cc2)c1OC	none
C[C@H](CO)N1C[C@H](C)[C@H](CN(C)CC2CCCCC2)OCCCC[C@H](C)Oc2ccc(NC(=O)CCCCCC(=O)Nc3ccccc3N)cc2C1=O	none (no result: FN deposition inh, PDI inh)
COCC#Cc1ccc2c(c1)O[C@H](CN(C)Cc1ccc3c(c1)OCO3)[C@@H](C)CN([C@H](C)CO)S2(=O)=O	none (no result: FN deposition inh, PDI inh)
C[C@H]1CN([C@@H](C)CO)C(=O)c2cc(NC(=O)Cc3ccccc3)ccc2O[C@@H]1CN(C)Cc1ccc(Oc2ccccc2)cc1	SIRT5 block 17 (no result: PDI inh)
COc1ccc(/C=N/NC2=NCCCCC2)cc1	none (no result: ERp5 block, SIRT5 block, AF4-AF9 inh, FN deposition inh)
Cc1ccc(S(=O)(=O)N(C)C[C@@H]2OCCCC[C@H](C)Oc3ccc(NS(=O)(=O)c4ccc(F)cc4)cc3C(=O)N([C@H](C)CO)C[C@H]2C)cc1	SIRT5 block 22 (no result: PDI inh)
COc1ccc([C@H]2CC(=O)C=C(/C=C/c3ccccc3)C2)cc1OC	AF4-AF9 inh 29.5 (no result: SIRT5 block)
Cc1ccccc1N=Cc1cc2c(cc1O)OC(N)=C(C#N)C2c1ccccc1 (stereo unspecified)	none
CCCCCCCCn1ccc(=N)cc1	none
O=C(COC(=O)c1ccccc1C(F)(F)F)NC(=O)NCc1ccco1	none
O=[N+]([O-])c1ccc(Sc2nnnn2-c2ccccc2)c(Cl)c1	none (no result: ERp5 block, SIRT5 block, AF4-AF9 inh)
Cc1ccc(S(=O)(=O)Nc2ccc3c(c2)C(=O)N([C@@H](C)CO)C[C@H](C)[C@@H](CN(C)S(=O)(=O)c2ccccc2)OCCCC[C@H](C)O3)cc1	none (no result: PDI inh)
COc1ccc(C2=Nc3ccccc3N(C(=O)Cc3cc(OC)cc(OC)c3)C2C(=O)NC(C)C)cc1 (stereo unspecified)	none (no result: SIRT5 block, PDI inh)
COc1ccc(COC(=O)C2CCN(S(=O)(=O)c3ccc(F)cc3)CC2)cc1	none
O=c1cc(SCc2ccccc2)nc[nH]1	AF4-AF9 inh 38
Cc1ccc(S(=O)(=O)N(C)C[C@H]2OCCCC[C@@H](C)Oc3ccc(NC(=O)CCCN(C)C)cc3C(=O)N([C@@H](C)CO)C[C@@H]2C)cc1	none (no result: PDI inh)
CC(C)C[C@H]1CN(CCCC[C@H]2CNC(=O)C(=O)N2CC2CCCCC2)C(=O)C(=O)N1Cc1ccccc1	AF4-AF9 inh 27 (no result: PDI inh)
Cc1noc(C)c1NC(=O)N(C)C[C@@H]1Oc2ccc(NC(=O)Nc3ccc(C(F)(F)F)cc3)cc2C(=O)N([C@@H](C)CO)C[C@@H]1C	none (no result: PDI inh)
O=C(Cc1c(O)c2ccccc2oc1=O)c1ccc(F)cc1	AF4-AF9 inh 47.4
COCC#Cc1ccc2c(c1)O[C@@H](CN(C)CC1CCCC1)[C@H](C)CN([C@@H](C)CO)S2(=O)=O	SIRT5 block 23.7 (no result: PDI inh)
CO[C@H]1CN(C)C(=O)c2ccc(NC(=O)C3CC3)cc2OC[C@H](C)N(C(C)=O)C[C@H]1C	none (no result: PDI inh)
CCC(=O)N1C[C@H]2[C@@H](c3ccccc31)[C@@H](CO)N2Cc1cc(F)ccc1F	SIRT5 block 28 (no result: FN deposition inh, PDI inh)
Cc1cccc(NC(=O)N(C)Cc2cccs2)c1	none (no result: ERp5 block, SIRT5 block, AF4-AF9 inh)
